From paper PMC3461514 (The Journal of Cell Biology, 2012)
Residue numbers refer to the chain shown, from its start. Names and notes keep the numbering of the source.

B1: GST-KRIT1 F123(R452E) (protein)
chain: EKVRIYRMDGSYRSVELKHGNNTTVQQIMEGMELSQETQQYFTIWICSENLSLQLKPYHKPLQHVRDWPEILAELTNLDPQRETPQLFLRRDVRLPLEVEKQIEDPLAILILFDEARYNLLKGFYTAPDAKLITLASLLLQIVYGNYESKKHKQGFLNEENLKSIVPVTKLKSKAPHWTNRILHEYKNLSTSEGVSKEMHHLQRMFLQNCWEIPTYGAAFFTGQIFTKASPSNHKVIPVYVGVNIKGLHLLNMETKALLISLKYGCFMWQLGDTDTCFQIHSMENKMSFIVHTKQAGLVVKLLMKLNGQLMPTER
modifications: left off: GST, end not stated, kept
B2: KRIT1(L717,721A): human KRIT1 Leu717/Leu721 to Ala mutant, used as FERM domain or full-length protein (protein)
chain: B1 chain with E33R, L298A, L302A
modifications: left off: GST, end not stated, kept

Key:
Rap1 = target: T1, Rap1 (Homo sapiens, UniProt P62834, G12V); experiment: Pull-down of HA-Rap1V12 from HEK293 cell lysates by GST-KRIT1 F123 variants; assay type: binding
T1 sequence (P62834 1-184 G12V): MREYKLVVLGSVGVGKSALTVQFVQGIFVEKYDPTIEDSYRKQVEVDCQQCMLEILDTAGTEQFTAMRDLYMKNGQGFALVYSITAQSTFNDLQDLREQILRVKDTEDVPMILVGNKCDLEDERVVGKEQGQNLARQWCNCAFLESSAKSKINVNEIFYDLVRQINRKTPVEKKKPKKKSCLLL
Outline: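 HEK293 cells were transfected (Lipofectamine Plus) with HA-Rap1A(G12V) cDNA, then lysed after 24 h in cold 50 mM Tris-HCl pH 7.4, 150 mM NaCl, 0.5% NP-40, 5 mM MgCl2 plus protease inhibitors. Bead-immobilized GST-KRIT1 FERM variants (WT or L717,721A; 10 µg) were incubated with 350 µg clarified lysate overnight at 4°C. Beads were washed, run on 4–20% SDS-PAGE and immunoblotted with monoclonal anti-HA (1:4,000).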

HEG1-C19 peptide = HEG1-C19 peptide (Homo sapiens, UniProt Q9ULI3); experiment: Affinity chromatography of KRIT1 FERM variants on HEG1-C19 peptide matrix; assay type: binding; settings: GFP-KRIT1 FERM from HEK293 cell lysates
Outline: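 Pull-down: human HEG1 C19 cytoplasmic tail model protein (His6, N-terminal in vivo biotinylation tag, E. coli-expressed) immobilized on beads; 10 µg added to 350 µg clarified lysate of HEK293 transfected 24 h with GFP-KRIT1 FERM WT or L717,721A; lysis in 50 mM Tris-HCl pH 7.4, 150 mM NaCl, 0.5% NP-40, 5 mM MgCl2 plus protease inhibitors; 4°C overnight; washed, 4–20% SDS-PAGE, anti-GFP immunoblot; three experiments.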

Row | Molecule | interaction with Rap1 (Rap1) | binding to the HEG1-C19 peptide (HEG1-C19 peptide)
1 | B1 | does not bind to Rap1 | –
2 | B2 | – | markedly reduced binding
